Measured values from different studies.
Each line is one published result; the experiments were not run side by side.
PDE4D: 3',5'-cyclic-AMP phosphodiesterase 4D (PDE4D, Homo sapiens, UniProt Q08499)
CDK7 with cyclin H: Cyclin-dependent kinase 7, with cyclin H (CDK7, Homo sapiens, UniProt P50613)

C#Cc1n[nH]c2c(-c3cn([C@@H](C)c4ccccn4)c(=O)[nH]c3=O)cc(F)cc12
inhibition (Serine/threonine-protein kinase PAK 2 (PAK2, Homo sapiens, UniProt Q13177); enzyme activity; inhibitor; 0.1 µM): 4.1%

O=c1c(O[C@@H]2O[C@H](CO)[C@@H](O)[C@H](O)[C@H]2O)c(-c2ccc(O)cc2)oc2cc(O)cc(O)c12
inhibition (PDE4D; enzyme activity; inhibitor; radiometric; 50 µM): 20.2%

C=C[C@H]1CN2CC[C@H]1C[C@H]2[C@H](O)c1ccnc2ccccc12
inhibition (CDK7 with cyclin H; enzyme activity; inhibitor; ADP detection; 10 µM): -25.5%

C[C@H](C(=O)N[C@H]1COc2ccccc2[C@@H]1S(C)(=O)=O)c1ccc(F)cc1
inhibition (Phospholipase A2, major isoenzyme (PLA2G1B, Sus scrofa, UniProt P00592); cell-free assay; inhibitor; 10 µM): -6%

COc1ccc(Cc2nccc3cc(OC)c(OC)cc23)cc1OC
inhibition (CDK7 with cyclin H; enzyme activity; inhibitor; ADP detection; 10 µM): -1.4%

Cn1cc(-c2cccc(N3CCc4c(sc5c4CC(C)(C)C5)C3=O)c2CO)cc(Nc2ccncn2)c1=O
inhibition (Protein kinase C gamma type (PRKCG, Homo sapiens, UniProt P05129); enzyme activity; inhibitor; 1 µM): -1%

O=C(/C=C/c1ccc(O)cc1)c1ccc(O)cc1O
inhibition (PDE4D; enzyme activity; inhibitor; radiometric; 50 µM): 52%

CCN(CC)CCCC[C@H](NC(=O)[C@H](CC(C)C)NC(=O)[C@H](C)NC(=O)[C@H](Cc1ccccc1)NC(=O)c1ccc(C(C)(C)C)cc1)C(=O)N[C@@H](CO)C(=O)OC
inhibition (Prostaglandin E2 receptor EP4 subtype (PTGER4, Homo sapiens, UniProt P35408); ligand displacement; radioligand; 10 µM): 5%

C=CCc1ccc(O)c(-c2cc(CC=C)ccc2O)c1
inhibition (PDE4D; enzyme activity; inhibitor; radiometric; 50 µM): 42.7%

O=C(Nc1cccnn1)N1CCN([C@@H]2CCOc3cc(C(F)(F)F)ccc32)CC1
inhibition (PDE4D; enzyme activity; inhibitor; 20 µM): 1%

COc1cc([C@@H]2c3cc4c(cc3[C@H](O)[C@H]3COC(=O)[C@H]23)OCO4)cc(OC)c1OC
inhibition (CDK7 with cyclin H; enzyme activity; inhibitor; ADP detection; 10 µM): 17.2%

c1ccc(C(NCCNC(c2ccccc2)c2ccccc2)c2ccccc2)cc1
inhibition (Protein phosphatase 3 catalytic subunit alpha (PPP3CA, Homo sapiens, UniProt Q08209); enzyme activity; inhibitor; 10 µM): 32%

COc1c2ccoc2cc2oc(=O)ccc12
inhibition (CDK7 with cyclin H; enzyme activity; inhibitor; ADP detection; 10 µM): -13.6%

C=C(C)[C@@H]1CC=C2C(=CC[C@]3(C)[C@@H]([C@@H](CCC=C(C)C)C(=O)O)[C@H](O)C[C@@]23C)[C@@]1(C)CCC(=O)O
inhibition (PDE4D; enzyme activity; inhibitor; radiometric; 5 µM): 54.3%

COc1cc2c(c(OC)c1OC)-c1ccc(OC)c(=O)cc1[C@@H](NC(C)=O)CC2
inhibition (CDK7 with cyclin H; enzyme activity; inhibitor; ADP detection; 10 µM): -0.4%

Clc1ccc2c(C3CCN(CCc4c[nH]c5ccccc45)CC3)c[nH]c2c1
inhibition (5-hydroxytryptamine receptor 1B (HTR1B, Homo sapiens, UniProt P28222); ligand displacement; radioligand; 10 µM): 100%

C[C@@H]1CCO[C@H]2Cn3cc(C(=O)NCc4ccc(F)cc4F)c(=O)c(O)c3C(=O)N12
inhibition (Gag-Pol polyprotein, integrase (gag-pol, Human immunodeficiency virus type 1 group M subtype B, UniProt P04585); enzyme activity; inhibitor; 50 nM): > 50%

COc1ccc(CC2NCCc3cc(OC)c(OC)cc32)cc1OC (centres unmarked)
inhibition (CDK7 with cyclin H; enzyme activity; inhibitor; ADP detection; 10 µM): 22.5%

COC(=O)c1cc(O)c(O)c(O)c1
inhibition (PDE4D; enzyme activity; inhibitor; radiometric; 50 µM): -5.1%

COc1cc(Nc2ncc(F)c(Nc3ccc4c(n3)NC(=O)C(C)(C)O4)n2)cc(OC)c1OC
inhibition (Serine/threonine-protein kinase MAK (MAK, Homo sapiens, UniProt P20794); binding; competition with immobilised ligand; 10 µM): 0%

O=C(O)CCCCCCCC(=O)O
inhibition (PDE4D; enzyme activity; inhibitor; radiometric; 50 µM): 47.1%

CCOC(=O)C1=C(C)NC(c2ccccc2)=C(C(=O)OCc2ccccc2)C1C#Cc1ccccc1 (centres unmarked)
inhibition (Adenosine receptor A2a (Adora2a, Mus musculus, UniProt Q60613); ligand displacement; radioligand; 10 µM; cell membranes): 0%

COc1cc(O)ccc1/C=C/C(=O)c1ccc(O)cc1
inhibition (PDE4D; enzyme activity; inhibitor; radiometric; 50 µM): 62.8%

CC[C@@]1(O)C(=O)OCc2c1cc1n(c2=O)Cc2cc3ccccc3nc2-1
inhibition (CDK7 with cyclin H; enzyme activity; inhibitor; ADP detection; 10 µM): 20.7%

CN(C)C(=O)COC(=O)Cc1ccc(OC(=O)c2ccc(NC(=N)N)cc2)cc1
inhibition (Prothrombin (F2, Homo sapiens, UniProt P00734); enzyme activity; inhibitor; 50 µM): 99.1%

O=c1c(O)c(-c2ccc(O)c(O)c2)oc2cc(O)cc(O)c12
inhibition (PDE4D; enzyme activity; inhibitor; radiometric; 50 µM): 100%
